Screens deposited in PubChem BioAssay by several laboratories.
Rows were chosen to be rich in hits. Some 1.1% of all compounds tested hit in one or more screens of this group.
SKN-1 inh = suppressors of acrylamide-induced Pgst-4::GFP reporter in worms, primary screen, SKN-1 inhibitor project, whole organism, uHTS, GFP/RFP fluorescence ratio, strain VP596. C. elegans VP596 Pgst-4::GFP/RFP ratio, 24 h. inhibition, % at 21.8 µM. 0.49% of 360,000 active. AID 624304, 2012;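 active = interference check ratio from 0.5 to 1.5 plus GFP to RFP signal ratio inhibition reaching or exceeding a fixed threshold, cut at about 30% in these data, passing the limit was not always enough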
A1 inh = caspase 3/7 activation in MEF A1-2A-BIM cells, primary screen, A1 inhibitor project, cell-based, luminescence, HTS | Caspase-Glo 3/7 luminescence, 3 h; percent of clofoctol response, vehicle zero | caspase activation, % (test concentration not listed) | 0.066% of 330,000 active | AID 2462, 2010;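 active = over half of replicate activation scores above 10%, or exactly half above 10 with the replicate mean above 10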
TbMetRS inhib = T. brucei MetRS inhibitors, primary screen, biochemical, luminescence | methionyl-tRNA synthetase (Trypanosoma brucei brucei) | purified T. brucei MetRS, ATP depletion, Kinase-Glo luminescence | inhibition, % at 11.9 µM | 0.4% of 360,000 active | AID 624268, 2012;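 active = inhibition above a per-plate cutoff of the control wells' mean inhibition plus 3 SD, cut at about 5.5% in these data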;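 note: 0% = DMSO wells median and 100% = median of wells with control inhibitor compound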
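Test system: purified T. brucei MetRS enzyme. Also added: ATP, methionine and E. coli bulk tRNA substrates. Compound: 11.9 µM single point. Schedule: 15 min enzyme-compound preincubation, 2 h reaction, 10 min detection, 25 °C. Signal: luciferase luminescence of residual ATP, Kinase-Glo. Evaluation: percent inhibition versus plate control medians. Controls: DMSO wells, low control.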
NPR1 activator = GC-A stimulated cGMP production enhancers – HEK293 GC-A cells, cGMP TR-FRET, EC30 ANP, primary screen | Atrial natriuretic peptide receptor 1 (Homo sapiens), P16066 | 0% at EC30 ANP, 100% saturating ANP | activation, % at 10 µM | 0.14% of 370,000 active | AID 1671463, 2021; in the data active = activation above about 40%
Target sequence (P16066 whole entry, looked up): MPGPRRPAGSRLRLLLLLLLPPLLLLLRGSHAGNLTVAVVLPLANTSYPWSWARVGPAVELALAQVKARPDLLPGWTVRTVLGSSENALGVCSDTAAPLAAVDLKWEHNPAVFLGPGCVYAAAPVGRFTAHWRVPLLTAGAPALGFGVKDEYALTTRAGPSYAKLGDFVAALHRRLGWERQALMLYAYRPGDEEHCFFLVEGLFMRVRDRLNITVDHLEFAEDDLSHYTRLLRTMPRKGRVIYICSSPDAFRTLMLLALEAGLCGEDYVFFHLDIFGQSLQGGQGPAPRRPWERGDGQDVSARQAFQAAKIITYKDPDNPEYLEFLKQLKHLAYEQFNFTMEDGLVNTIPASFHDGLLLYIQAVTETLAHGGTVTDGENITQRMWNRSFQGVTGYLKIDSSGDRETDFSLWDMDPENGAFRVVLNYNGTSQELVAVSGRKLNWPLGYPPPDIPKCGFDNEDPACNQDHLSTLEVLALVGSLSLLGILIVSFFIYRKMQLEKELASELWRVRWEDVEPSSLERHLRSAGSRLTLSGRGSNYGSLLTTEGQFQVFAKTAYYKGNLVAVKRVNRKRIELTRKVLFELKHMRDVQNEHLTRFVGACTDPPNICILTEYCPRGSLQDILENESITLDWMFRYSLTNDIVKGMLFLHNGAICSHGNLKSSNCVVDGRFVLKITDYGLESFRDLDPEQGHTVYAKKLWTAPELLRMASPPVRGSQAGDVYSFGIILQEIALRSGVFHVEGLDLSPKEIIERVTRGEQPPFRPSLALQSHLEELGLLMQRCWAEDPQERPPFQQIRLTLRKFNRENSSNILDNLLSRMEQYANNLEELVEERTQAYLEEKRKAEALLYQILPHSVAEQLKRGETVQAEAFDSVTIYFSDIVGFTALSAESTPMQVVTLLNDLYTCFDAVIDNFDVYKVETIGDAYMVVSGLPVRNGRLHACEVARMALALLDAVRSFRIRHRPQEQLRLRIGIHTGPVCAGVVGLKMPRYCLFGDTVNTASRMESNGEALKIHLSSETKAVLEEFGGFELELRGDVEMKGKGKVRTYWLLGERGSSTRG
NPR2 activator = human GC-B receptor activators, primary screen, HEK293 GC-B cells, cGMP TR-FRET, EC30 CNP; activation, % at 10 µM; 0% at EC30 CNP, 100% saturating CNP; 0.11% of 370,000 active; AID 1920062, 2024; Atrial natriuretic peptide receptor 2 (Homo sapiens), P20594;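 active = activation at 10 µM reaching about 35% in either raw or pattern-adjusted values, limit read from the data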
MT1-MMP act inh = blockers of MT1-MMP proenzyme processing, primary screen, HT1080 RFP-PRO-GFP cells, GFP/RFP fluorescence; Matrix metalloproteinase-14 (Homo sapiens), P50281; GFP/RFP ratio fluorescence, overnight; percent of plate control window, DMSO zero; GFP/RFP ratio change, % at 20 µM; 0.061% of 360,000 active;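 active = GFP/RFP ratio change of at least 30% with cell ATP level not reduced by more than half and red fluorescence within 50% of control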
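Assay system: HT1080 cells carrying an RFP-PRO-GFP reporter | Dosing: Single dose of 20 µM compound, 1% DMSO final | Incubation: Cells overnight before dosing, compound overnight, 37 °C, 5% CO2 | Evaluation: GFP/RFP fluorescence ratio | Control set: DMSO and RFP-L50D-GFP cell wells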
Tb MetRS conf = T. brucei MetRS inhibitors, confirmation, biochemical, luminescence | shares compounds with TbMetRS inhib | T. brucei MetRS enzyme, luminescence (ATP depletion) | inhibition, % at 11.9 µM | 93% of 1,400 active | AID 624412, 2012; in the data active = inhibition above about 7%
Jurkat tox = Jurkat T cell cytotoxicity, cytotoxicity control for T. brucei MetRS inhibitor project, luminescence, high throughput. Jurkat cells viability, ATP luminescence. 12% of 1,400 active. AID 624413, 2012. shares compounds with TbMetRS inhib. inhibition, % at 8.3 µM; in the data active = inhibition above about 15%;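 note: 0% = vehicle and 100% = reference inhibitor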
TbMetRS FP orth = T. brucei MetRS inhibitors, orthogonal assay for T. brucei MetRS inhibitor project, biochemical, fluorescence polarization | shares compounds with TbMetRS inhib | purified T. brucei MetRS | inhibition, % at 11.9 µM | 44% of 1,400 active; in the data active = inhibition above about 17%;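 note: 0% = vehicle wells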
* hit, by the source's call.

`CSc1cccc(NC(=O)Cn2cnc(S(=O)(=O)N3CCCC3)c2)c1` gave SKN-1 inh -6.0, A1 inh 0.3, TbMetRS inhib 8.6*, NPR1 activator 1.8, NPR2 activator 1.8, MT1-MMP act inh 4.2, Tb MetRS conf 19.5*, Jurkat tox 4.0 and TbMetRS FP orth 4.2.
Screening CCNC(=S)NNC(=O)c1ccc(S(=O)(=O)NCc2ccco2)cc1 returned SKN-1 inh -7.4, A1 inh -1.3, TbMetRS inhib 6.2*, NPR1 activator 3.6, NPR2 activator 2.9, MT1-MMP act inh 2.4, Tb MetRS conf 25.4*, Jurkat tox 5.5 and TbMetRS FP orth 11.9.
N#Cc1nc(COc2ccc(Cl)cc2Cl)oc1N1CCOCC1 was read as SKN-1 inh 7.9, A1 inh -0.3, TbMetRS inhib 11.2*, NPR1 activator 16.1, NPR2 activator -2.0, MT1-MMP act inh -6.4, Tb MetRS conf 21.6*, Jurkat tox 7.7 and TbMetRS FP orth 6.8.
`O=C(CCC(=O)c1ccc(Br)cc1)Nc1cccnc1` gave SKN-1 inh 5.5, A1 inh 0.5, TbMetRS inhib -0.3, NPR1 activator 5.8, NPR2 activator -1.1 and MT1-MMP act inh -0.2.
O=C(NCCSCc1ccco1)Nc1ccc(Cl)cc1 was read as SKN-1 inh -2.0, A1 inh -0.4, TbMetRS inhib 6.4*, NPR1 activator -0.7, NPR2 activator 2.2, MT1-MMP act inh -1.5, Tb MetRS conf 15.9*, Jurkat tox 4.3 and TbMetRS FP orth 7.7.
Screening COc1ccc(C)cc1NC(=O)CSc1nnc(-c2n[nH]c3c2CCC3)n1N returned NPR1 activator 1.9 and NPR2 activator -0.3.
`COC(=O)Cc1cc(=O)n2[nH]c(C)c(-c3ccccc3)c2n1` gave SKN-1 inh 8.5, A1 inh -0.2, TbMetRS inhib -0.3, NPR1 activator 17.3, NPR2 activator 26.9 and MT1-MMP act inh 8.2.
Screening Cc1cccc(NS(=O)(=O)c2ccc3nc(-c4ccccc4)[nH]c3c2)c1C returned SKN-1 inh 7.9, A1 inh -0.5, TbMetRS inhib 27.5*, NPR1 activator -11.2, NPR2 activator -4.3, MT1-MMP act inh -0.9, Tb MetRS conf 40.0*, Jurkat tox 3.1 and TbMetRS FP orth 30.5*.
O=C(Cn1nnc(-c2ccc(N3CCOCC3)cc2)n1)c1cccc(F)c1 was read as NPR1 activator 2.5 and NPR2 activator -0.1.
For O=S(=O)(Nc1cc(S(=O)(=O)N2CCOCC2)ccc1NCC1CCCO1)c1ccccc1F (stereo not drawn) the results were SKN-1 inh 6.8, A1 inh -0.4, TbMetRS inhib -0.1, NPR1 activator 2.1, NPR2 activator -4.1 and MT1-MMP act inh -5.1.
For COc1ccc(NC(=O)COC(=O)CCCOc2ccc(Cl)cc2Cl)cc1 the results were SKN-1 inh 12.4, A1 inh 0.3, TbMetRS inhib 7.0*, NPR1 activator 14.6, NPR2 activator 0.1, MT1-MMP act inh 4.7, Tb MetRS conf 17.2*, Jurkat tox -8.0 and TbMetRS FP orth 23.0*.
Screening COc1ccc(OCCSc2nc(N)cc(N)n2)cc1 returned SKN-1 inh 32.9, A1 inh 0.0, TbMetRS inhib -0.2, NPR1 activator 0.8, NPR2 activator 1.3 and MT1-MMP act inh 10.5.
For COc1cc(/C=C/C(=O)OCC(=O)c2c[nH]c3ccccc23)ccc1OC(F)F the results were SKN-1 inh 10.4, A1 inh -0.6, TbMetRS inhib 6.3*, NPR1 activator 2.7, NPR2 activator 2.9, MT1-MMP act inh -2.2, Tb MetRS conf 12.6*, Jurkat tox -0.8 and TbMetRS FP orth 36.2*.
CN1C2=N[C@H](c3cccc(C(F)(F)F)c3)CC(=O)N2/C(=C\c2ccccc2)[C@H]1c1ccccc1 was read as NPR1 activator -13.1 and NPR2 activator -12.4.
`COc1ccc(OC)c(-n2c(SC)nnc2-c2c[nH]c3ccccc23)c1` gave SKN-1 inh 2.7, A1 inh 0.5, TbMetRS inhib 9.7*, NPR1 activator -14.5, NPR2 activator -8.0, MT1-MMP act inh -1.0, Tb MetRS conf 24.7*, Jurkat tox 2.1 and TbMetRS FP orth 11.3.
`C/C(=N/NC(=O)CSc1nnc(-c2ccccc2)n1-c1ccc(Cl)cc1)c1cccc(O)c1` gave NPR1 activator -23.1 and NPR2 activator -22.2.
Screening CCN(CC(=O)Nc1ccccc1C(F)(F)F)C(=O)c1ccccc1Cc1ccccc1 returned SKN-1 inh 19.1, A1 inh 0.2, TbMetRS inhib -0.6, NPR1 activator -4.1, NPR2 activator -2.1 and MT1-MMP act inh 5.5.
For CCOc1ccc(-n2c(SCC(=O)NCc3ccco3)nnc2-c2c[nH]c3ccccc23)cc1 the results were SKN-1 inh -4.9, A1 inh -0.5, TbMetRS inhib 11.7*, NPR1 activator -7.0, NPR2 activator -5.6, MT1-MMP act inh 1.4, Tb MetRS conf 10.9*, Jurkat tox 1.7 and TbMetRS FP orth 6.6.
For O=C(Cn1cc([N+](=O)[O-])ccc1=O)NCc1ccc(Cl)cc1Cl the results were SKN-1 inh 1.4, A1 inh 0.5, TbMetRS inhib 9.1*, NPR1 activator 3.0, NPR2 activator 1.8, MT1-MMP act inh 2.2, Tb MetRS conf 26.0*, Jurkat tox 5.5 and TbMetRS FP orth 13.5.
Screening O=C(Nc1ccc(Cl)cc1)Nc1ccccc1C(=O)NCc1ccco1 returned SKN-1 inh 3.6, A1 inh -8.8, TbMetRS inhib 13.8*, NPR1 activator 3.3, NPR2 activator 3.5, MT1-MMP act inh -7.4, Tb MetRS conf 19.7*, Jurkat tox 2.4 and TbMetRS FP orth 14.3.
